# Bioassay records: PubChem, several laboratories
# MC4R antagonist – human MC4R antagonism in cAMP assay. MC4R-expressing cells, MTII-stimulated cAMP, LANCE TR-FRET. inhibition, % at 6.5 µM. 0.48% of 360,000 active;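 active = inhibition above its plate's cutoff, the mean of tested wells on that plate plus 3 SD, cut at about 29% in these data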;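 note: 0% = Melanotan II alone and 100% = Melanotan II plus saturating MCL0020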
#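 material = U2OS cells stably expressing human melanocortin 4 receptor (MC4R) | also added = Melanotan II challenge | dosing = single nominal compound dose of 6.5 µM | detection = TR-FRET with Eu-cAMP and labeled anti-cAMP, 671 nm | replication = singlicate | timing = compound 30 min, challenge 1 h, detection 1 h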
# m5-HT2A agonist – mouse HTR2A agonism via beta-arrestin recruitment; P35363; CHO-K1 mHTR2A beta-arrestin complementation, luminescence; percent of 30 µM serotonin response; activation, % at 7.6 µM; 0.66% of 360,000 active;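 active = activation above a run cutoff, the mean activation of all tested compounds plus 3 SD, cut at about 14% in these data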;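 note: 0% = plate median of compound wells and 100% = 30 µM serotonin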
# Target sequence (P35363 whole entry, looked up): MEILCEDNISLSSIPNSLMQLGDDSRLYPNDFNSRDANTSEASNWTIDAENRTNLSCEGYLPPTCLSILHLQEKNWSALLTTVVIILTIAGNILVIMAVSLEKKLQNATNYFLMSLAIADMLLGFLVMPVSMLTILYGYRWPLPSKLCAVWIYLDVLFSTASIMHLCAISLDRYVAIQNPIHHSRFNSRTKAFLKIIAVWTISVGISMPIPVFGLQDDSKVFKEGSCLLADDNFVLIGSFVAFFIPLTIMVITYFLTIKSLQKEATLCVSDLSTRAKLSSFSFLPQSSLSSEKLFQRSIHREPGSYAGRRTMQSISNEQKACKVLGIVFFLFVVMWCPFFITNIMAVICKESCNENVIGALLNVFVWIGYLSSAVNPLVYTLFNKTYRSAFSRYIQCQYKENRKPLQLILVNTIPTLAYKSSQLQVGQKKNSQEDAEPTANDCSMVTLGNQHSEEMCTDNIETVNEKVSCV
# MC4R barr agon – activates human MC4R beta-arrestin recruitment; P32245; U2OS MC4R beta-arrestin complementation, luminescence; percent of melanotan II response, DMSO zero; activation, % at 8.9 µM; 0.98% of 360,000 active; AID 540308;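 active = activation above a per-plate cutoff, the mean activation of sample wells on that plate plus 3 SD, cut at about 8% in these data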
# EBI2 block – antagonists of human EBI2 receptor. inhibition, % at 5 µM. P32249. EBI2 beta-arrestin recruitment, luminescence, 7a,25-OHC stimulated. AID 651636. 0.81% of 360,000 active; in the data active = inhibition above about 38%;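 note: enzyme fragment complementation signal reports receptor beta-arrestin coupling in cells; 0% = agonist plus DMSO wells and 100% = wells without agonist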
# EBI2 antag conf – confirmation of human EBI2 receptor antagonists. inhibition, % at 5 µM. 29% of 2,400 active. EBI2 beta-arrestin luminescence, 7a,25-OHC antagonism. shares compounds with EBI2 block;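 active = inhibition of at least 50%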
# EBI2 ag – counter-screen for EBI2 antagonists: EBI2 agonist activity; activation, % at 5 µM; shares compounds with EBI2 block; EBI2-expressing cells, agonist mode, luminescence, 60 min; 0% vehicle, 100% 7α,25-dihydroxycholesterol control; 2,400 tested, under 10 active;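 active = activation of at least 50%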
# bGal cs – counter-screen for EBI2 antagonists: E. coli beta-galactosidase inhibition | shares compounds with EBI2 block | 1% of 2,400 active | purified beta-galactosidase, luminescent Galacton Star, 15 min | AID 652176 | inhibition, % at 5 µM;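 active = replicate-average signal at least 3 plate SD below neutral wells, shown as high inhibition, flagging enzyme-inhibiting false positives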;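 note: 0% = DMSO wells with enzyme and 100% = wells lacking enzyme; higher means stronger loss of beta-gal luminescence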
# * = called active by the depositor; · = not tested or not shown. A selection: hits, their analogues and other compounds. The true share with any hit is near 2.8%.
SMILES,MC4R antagonist,m5-HT2A agonist,MC4R barr agon,EBI2 block,EBI2 antag conf,EBI2 ag,bGal cs
CSc1ccc(CCNC(=O)c2ccc(CS(=O)Cc3ccc(Cl)cc3)o2)cc1 (configuration not stated),7,-2,-2,54*,7,0,-12
Cn1nnc2c(sc3nc(N4CCOCC4)c4c(c32)CCCC4)c1=O,4,-2,-1,49*,38,-1,-19
COc1ccccc1N1CCN(C(=O)c2ccc3[nH]c(C)c(C)c3c2)CC1,-21,-3,-3,76*,45,0,-12
COc1ccc2nc(NC(=O)C3CCCN(S(=O)(=O)c4cccc5nonc45)C3)sc2c1 (configuration not stated),13,5,0,16,·,·,·
CCN(CC(=O)NCc1ccc(F)cc1)C(=O)Cc1ccc(OC)cc1,5,3,-1,3,·,·,·
CCCc1c(C(=O)N/N=C/c2c[nH]c3ccccc23)nnn1-c1nonc1N,4,1,1,43*,36,0,-18
Cc1ccc(OCC(=O)N2CCN(C(=O)c3ccc([N+](=O)[O-])cc3)CC2)cc1,-3,1,-3,83*,58*,-2,-10
CCOC(=O)N1CCN(C(=O)c2ccc(Cl)c(NC(=O)c3cccs3)c2)CC1,-5,-2,-1,6,·,·,·
O=C1N/C(=N/O)S/C1=C/c1cccc([N+](=O)[O-])c1,-9,1,-1,2,·,·,·
O=C(c1ccc(Cl)cc1)N1CCN(c2ccc(F)cc2)CC1,8,1,-1,51*,41,0,3
Cc1ccc(NCCNc2ccc(C)cc2)cc1,-3,-2,2,47*,58*,3,0
CCOc1ccc(C(=O)/C=C/c2ccc(SC)cc2)cc1,6,2,0,61*,50*,0,7
CCOC(=O)C1CCCCN1C(=O)c1ccc2nc(Cc3ccc(OC)cc3)oc2c1 (configuration not stated),10,-6,0,61*,49,0,3
O=C(c1cnc(Cl)c(Cl)c1)N1CCN(S(=O)(=O)c2cccs2)CC1,3,0,-1,2,·,·,·
C#CCOCCOCCOCCNc1nc(N2CCN(C(=O)CCCCCCCCCCNC(=O)Cn3cc(CCCCCN)nn3)CC2)nc(N2CCN(C(=O)CCCCCCCCCCNC(=O)[C@H]([C@@H](C)CC)n3cc(CCCCN=C(N)N)nn3)CC2)n1,20,-4,0,-7,·,·,·
Nc1nc(=S)c2ncn(C3OC(CO)CC3O)c2[nH]1 (configuration not stated),5,4,0,-1,·,·,·
Cc1cccc(N2CCN(C(=O)c3ccncc3)CC2C)c1 (configuration not stated),2,1,1,5,·,·,·
CCc1ccc(NC(=O)c2ccc(F)c(S(=O)(=O)N(CC)c3ccccc3)c2)cc1,-5,5,2,45*,38,-1,-22
O=C(COc1ccccc1)N1CCN(C(=O)c2ccc([N+](=O)[O-])cc2)CC1,2,7,-1,53*,38,2,-6
N#C/C(=C/c1cn(-c2ccccc2)nc1-c1cccc(OCc2ccccc2)c1)C(=O)NCCCn1ccnc1,-1,-7,-2,29,·,·,·
CCN(c1ccccc1)S(=O)(=O)c1ccc(Cl)c(NC(=O)CSc2nc(N)cc(=O)[nH]2)c1,9,0,0,3,·,·,·
O=C(CSc1ccc(Cl)cc1)Nc1ccccc1N1CCN(C(=O)c2ccccc2)CC1,4,1,-1,76*,67*,-1,9
Cc1cccc(NC(=O)COC(=O)c2nn(-c3ccccc3C(F)(F)F)cc2O)c1C,4,-2,0,6,·,·,·
O=C(Nc1ccccc1)C(c1ccccc1)c1ccccc1,12,6,0,19,·,·,·
Cc1cc(C(C)(C)C)oc1C(=O)N1CCN(C(=O)c2oc(C(C)(C)C)cc2C)CC1,6,2,0,48*,30,0,6
SMILES,MC4R antagonist,m5-HT2A agonist,MC4R barr agon,EBI2 block,EBI2 antag conf,EBI2 ag,bGal cs
Cc1ccc(SCC2(O)CCN(C(=O)c3ccc(Cl)cc3)CC2)cc1,0,-7,2,47*,46,-1,-19
CC(C)(C)C1CCc2onc(C(=O)Nc3cnn(Cc4ccc(F)cc4)c3)c2C1 (configuration not stated),0,3,7,44*,8,-2,-7
Cc1cc(Cl)cc(C)c1OCC(=O)N1CCN(c2ncccn2)CC1,2,2,-4,76*,42,-1,-16
CCCCCCSc1ccc(-c2nc3ccc(C)cn3c2NC2CCCCC2)cc1,9,-2,0,45*,22,2,8
CSc1nc2[nH]c(=O)n(O)c(=O)c2n1Cc1ccccc1,0,1,-2,3,·,·,·
COC(=O)[C@@]1(Cc2ccc(F)cc2)[C@H]2c3cc(C(=O)N4CCCC4)n(CCc4c[nH]c5ccccc45)c3C[C@H]2CN1C(=O)c1ccccc1,·,4,·,53*,24,0,-8
Cc1ccc(-n2c(SCc3ccc(C(=O)O)cc3)nnc2-c2ccncc2)cc1,-1,-3,-1,13,·,·,·
O=C(COC(=O)c1sc2cc(F)ccc2c1Cl)Nc1ncc(Cl)cc1Cl,9,1,0,-7,·,·,·
CC1CCC2(CC1)NC(=O)N(NC(=O)c1cccc(N(C)C)c1)C2=O (configuration not stated),1,-2,0,0,·,·,·
CCOc1ccc2oc(C(=O)Nc3cc(C)ccn3)c(C)c2c1,5,-5,3,43*,10,-1,-10
O=[N+]([O-])c1ccc(Cl)c(-c2ccc(/C=N/c3c(-c4ccco4)nc4ccccn34)o2)c1,7,2,2,-13,·,·,·
CCOC(=O)N(C)C[C@@H]1OCc2cnnn2CCCC(=O)N([C@H](C)CO)C[C@H]1C,3,-4,-1,-6,·,·,·
O=C(NCCO)c1nc(NCCO)c2ccccc2n1,1,3,0,-12,·,·,·
Cc1nc(CS(=O)(=O)c2ccccc2)cc(Sc2ccc(Cl)cc2)n1,8,1,0,46*,29,-1,-11
COc1ccc(CCNC(=O)c2cnc3ccccc3n2)cc1,7,2,1,-3,·,·,·
O=C(CCc1c[nH]c2ccccc12)NCCc1ccc(Cl)cc1,8,0,0,49*,29,0,7
COc1ccccc1N(C(=O)c1ccncc1)c1nc(-c2ccc([N+](=O)[O-])cc2)cs1,25,0,0,55*,74*,1,1
CCOc1cc(/C=C2\C(=N)N3N=C(S(C)(=O)=O)SC3=NC2=O)ccc1OCCOc1cccc(OC)c1,8,-3,0,-1,·,·,·
COc1ccccc1-c1cc(C(=O)N2CCN(S(=O)(=O)c3ccc(C)cc3)CC2)[nH]n1,-3,1,1,62*,41,3,-20
COc1cccc(C2C3=C(CC(C)(C)CC3=O)Nc3n[nH]c(C)c32)c1 (configuration not stated),2,2,-3,-8,·,·,·
